Assay results: ChEMBL document CHEMBL1146721, “Discovery and structure-activity relationship of coumarin derivatives as TNF-alpha inhibitors” (Bioorg Med Chem Lett, 2004)

system: Rattus norvegicus; assay: Tested in vivo for inhibition of serum tumor necrosis factor alpha production in rats at 100 ug/kg subcutaneous dose; type: functional; settings: sc
How it was run: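 LPS (E. coli B055/B5, 0.1 mg/kg) challenge given […] subcutaneous test compound, usually in 20% EtOH/80% PEG400; pyridine-containing compounds were given in saline as HCl salts formed in situ. Serum TNF-α was measured by ELISA 90 min later. Percent inhibition was calculated against an untreated control.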

| SMILES | inhibition in vivo at 0.1 mg/kg [%] |
| --- | --- |
| C[C@@H]1C[C@H]2[C@@H]3CCC4=CC(=O)C=C[C@]4(C)[C@@]3(F)[C@@H](O)C[C@]2(C)[C@@]1(O)C(=O)CO [DEXAMETHASONE] | 99 |

system: PBMC; assay: In vitro inhibition of tumor necrosis factor alpha production in LPS-challenged human peripheral blood mononuclear cells; type: functional, cell-based; settings: not given
How it was run: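 Human PBMC at 5 × 10⁵ cells/mL in RPMI1640 with 5% heat-inactivated FCS and antibiotics, pretreated with compound in DMSO for 60 min at 37 °C. Then stimulated with Salmonella minnesota R595 LPS (final 100 ng/mL) and cultured overnight. Supernatant TNF-α measured by human TNF-α ELISA; IC50 derived.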

| SMILES | IC50 [µM] |
| --- | --- |
| Cc1c(Cc2ccccc2)c(=O)oc2c(C)c(OC(=O)N(C)C)ccc12 | 10.3 |
| Cc1c(Cc2ccccc2)c(=O)oc2cc(OC(=O)N(C)C)c(I)cc12 | 0.06 |
| CN(C)C(=O)Oc1ccc2c(CC(O)c3ccc(C#N)cc3)c(Cc3ccccc3)c(=O)oc2c1 (stereo not drawn) | 28.3 |
| Cc1c(Cc2cccnc2)c(=O)oc2cc(OC(=O)N(C)C)ccc12 | 2.7 |
| Cc1c(-c2ccc(N)cc2)c(=O)oc2cc(OC(=O)N(C)C)ccc12 | 5.2 |
| CN(C)C(=O)Oc1ccc2c(-c3ccc(F)cc3)c(Cc3ccccc3)c(=O)oc2c1 | 41.7 |
| Cc1c(Cc2ccccc2)c(=O)oc2cc(OC(=O)N(C)C)c(C#N)cc12 | 0.85 |
| CN(C)C(=O)Oc1ccc2cc(Cc3ccccc3)c(=O)oc2c1 | > 50 |
| CCc1c(Cc2ccccc2)c(=O)oc2cc(OC(=O)N(C)C)ccc12 | 1.7 |
| C=CCCC(O)Cc1c(Cc2ccccc2)c(=O)oc2cc(OC(=O)N(C)C)ccc12 (stereo not drawn) | 48.4 |
| Cc1c(Cc2ccccc2)c(=O)oc2cc(OC(=O)N(C)C)c(C(=O)O)cc12 | > 50 |
| CCOC(=O)CC(=O)Nc1cccc(Cc2c(C)c3cc(Cl)c(OC(=O)N(C)C)cc3oc2=O)c1 | 0.05 |
| CN(C)C(=O)Oc1ccc2c(CCO)c(Cc3ccccc3)c(=O)oc2c1 | 2.1 |
| CN(C)C(=O)Oc1ccc2c(CCc3ccccc3)c(Cc3ccccc3)c(=O)oc2c1 | > 50 |
| COC(=O)c1ccc(-c2c(C)c3ccc(OC(=O)N(C)C)cc3oc2=O)cc1 | ≥ 50 |
| CN(C)C(=O)Oc1ccc2c(C(F)(F)F)c(Cc3ccc(F)cc3)c(=O)oc2c1 | > 50 |
| COc1cc2c(C)c(Cc3ccccc3)c(=O)oc2cc1OC(=O)N(C)C | 0.58 |
| Cc1c(CCc2ccccc2)c(=O)oc2cc(OC(=O)N(C)C)ccc12 | > 50 |
| CN(C)C(=O)Oc1ccc2c(CC(O)c3nccs3)c(Cc3ccccc3)c(=O)oc2c1 (stereo not drawn) | 16.5 |
| Cc1c(Cc2ccccc2)c(=O)oc2cc(OC(=O)N(C)C)c([N+](=O)[O-])cc12 | 0.12 |
| CCCCCc1c(C)c2ccc(OC(=O)N(C)C)cc2oc1=O | 22.8 |

| SMILES | IC50 [µM] |
| --- | --- |
| COc1cc(OC(=O)N(C)C)cc2oc(=O)c(Cc3ccccc3)c(C)c12 | > 50 |
| Cc1c(Cc2ccccc2)c(=O)oc2cc(OC(=O)N(C)C)c(C=O)cc12 | 9.8 |
| Cc1c(CN2CCOCC2)c(=O)oc2cc(OC(=O)N(C)C)ccc12 | > 50 |
| Cc1cc(=O)oc2cc(OC(=O)N(C)C)ccc12 | > 50 |
| Cc1c(CN2CCCCC2)c(=O)oc2cc(OC(=O)N(C)C)ccc12 | > 50 |
| CCc1cc2c(C)c(Cc3ccccc3)c(=O)oc2cc1OC(=O)N(C)C | 4.6 |
| CN(C)C(=O)Oc1ccc2c(C(=O)O)c(Cc3ccccc3)c(=O)oc2c1 | > 50 |
| Cc1c(CC2CCCCC2)c(=O)oc2cc(OC(=O)N(C)C)ccc12 | 7.2 |
| Cc1c(Cc2ccccn2)c(=O)oc2cc(OC(=O)N(C)C)ccc12 | 6.5 |
| CN(C)C(=O)Oc1ccc2c(CC(O)C3CCCCC3)c(Cc3ccccc3)c(=O)oc2c1 (stereo not drawn) | > 50 |
| Cc1c(-c2cccc(C(F)(F)F)c2)c(=O)oc2cc(OC(=O)N(C)C)ccc12 | > 50 |
| CN(C)C(=O)Oc1ccc2c(-c3ccncc3)c(Cc3ccccc3)c(=O)oc2c1 | 4.9 |
| Cc1c(Cc2ccc(F)cc2)c(=O)oc2cc(OC(=O)N(C)C)ccc12 | 0.32 |
| CN(C)C(=O)Oc1ccc2c(-c3ccccc3F)c(Cc3ccccc3)c(=O)oc2c1 | 4.9 |
| CN(C)C(=O)Oc1ccc2c(-c3ccccc3)c(Cc3ccc(F)cc3)c(=O)oc2c1 | 1.7 |
| Cc1c(-c2ccc(C(F)(F)F)cc2)c(=O)oc2cc(OC(=O)N(C)C)ccc12 | > 50 |
| Cc1c(C)c2ccc(OC(=O)N(C)C)cc2oc1=O | ≥ 50 |
| COc1ccccc1-c1c(C)c2ccc(OC(=O)N(C)C)cc2oc1=O | 7.5 |
| COC(=O)c1cccc(-c2c(C)c3ccc(OC(=O)N(C)C)cc3oc2=O)c1 | 1.7 |
| Cc1c(Cc2ccccc2)c(=O)oc2cc(OC(=O)N(C)C)c(C(C)C)cc12 | 40.1 |
| Cc1cc2c(C)c(Cc3ccccc3)c(=O)oc2cc1OC(=O)N(C)C | 0.4 |

| SMILES | IC50 [µM] |
| --- | --- |
| CCCCCCc1c(C)c2ccc(OC(=O)N(C)C)cc2oc1=O | 25.4 |
| CCCCc1c(C)c2ccc(OC(=O)N(C)C)cc2oc1=O | 24.7 |
| Cc1c(-c2ccccc2)c(=O)oc2cc(OC(=O)N(C)C)ccc12 | > 50 |
| Cc1c(Cc2ccccc2)c(=O)oc2cc(OC(=O)N(C)C)c(Cl)cc12 | 0.09 |
| CCCc1c(Cc2ccccc2)c(=O)oc2cc(OC(=O)N(C)C)ccc12 | 0.78 |
| CN(C)C(=O)Oc1ccc2c(-c3ccccn3)c(Cc3ccccc3)c(=O)oc2c1 | 18.7 |
| COc1cccc(-c2c(C)c3ccc(OC(=O)N(C)C)cc3oc2=O)c1 | 3.2 |
| Cc1c(Cc2ccccc2)c(=O)oc2cc(OC(=O)N(C)C)cc(F)c12 | 0.44 |
| CC(=O)Nc1cccc(Cc2c(C)c3cc(Cl)c(OC(=O)N(C)C)cc3oc2=O)c1 | 0.31 |
| Cc1c(-c2cccc(N)c2)c(=O)oc2cc(OC(=O)N(C)C)ccc12 | 2.7 |
| Cc1c(Cc2ccncc2)c(=O)oc2cc(OC(=O)N(C)C)c(Cl)cc12 | 0.13 |
| CN(C)C(=O)Oc1ccc2c(-c3ccc(C(F)(F)F)cc3)c(Cc3ccccc3)c(=O)oc2c1 | > 50 |
| CN(C)C(=O)Oc1ccc2c(-c3cccc(C(F)(F)F)c3)c(Cc3ccccc3)c(=O)oc2c1 | > 50 |
| Cc1c(Cc2ccccc2)c(=O)oc2cc(OC(=O)N(C)C)ccc12 | 1.8 |
| Cc1c(Cc2cccnc2)c(=O)oc2cc(OC(=O)N(C)C)c(Cl)cc12 | 0.45 |
| Cc1c(-c2ccccc2N)c(=O)oc2cc(OC(=O)N(C)C)ccc12 | 2.1 |
| Cc1c(Cc2ccncc2)c(=O)oc2cc(OC(=O)N(C)C)ccc12 | 1.3 |
| Cc1c(Cc2ccccc2)c(=O)oc2cc(OC(=O)N(C)C)c(Br)cc12 | 0.06 |
| Cc1c(-c2ccccc2C(F)(F)F)c(=O)oc2cc(OC(=O)N(C)C)ccc12 | ≥ 50 |
| COc1ccc(-c2c(C)c3ccc(OC(=O)N(C)C)cc3oc2=O)cc1 | 5.6 |
| CCCc1c(Cc2ccc(F)cc2)c(=O)oc2cc(OC(=O)N(C)C)ccc12 | 1.2 |

system: Rattus norvegicus; assay: Tested in vivo for inhibition of serum tumor necrosis factor alpha production in rats at 100 mg/kg subcutaneous dose; type: functional; settings: sc
How it was run: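 LPS (E. coli B055/B5, 0.1 mg/kg) challenge given […] sc compound, usually in 20% EtOH/80% PEG400; pyridine-containing compounds given in saline as in situ HCl salts. Serum TNF-α measured by ELISA 90 min later. Percent inhibition at 100 mg/kg calculated against an untreated control.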

| SMILES | inhibition in vivo at 100 mg/kg [%] |
| --- | --- |
| Cc1c(Cc2cccnc2)c(=O)oc2cc(OC(=O)N(C)C)ccc12 | 86 |
| Cc1c(Cc2ccc(F)cc2)c(=O)oc2cc(OC(=O)N(C)C)ccc12 | 42 |
| Cc1c(Cc2ccccc2)c(=O)oc2cc(OC(=O)N(C)C)c(Cl)cc12 | 57 |
| Cc1c(Cc2cccnc2)c(=O)oc2cc(OC(=O)N(C)C)c(Cl)cc12 | 86 |
